# Measured values published in ChEMBL document CHEMBL1132303, “Novel pyrimidine and purine derivatives of L-ascorbic acid: synthesis and biological evaluation” (J Med Chem, 1999).
# Legend:
# [1] = tested on: MOLT-4; assay: The compound was tested for growth inhibitory activity against Molt4/C8 tumor cell lines; assay type: functional, cell-based; conditions: Homo sapiens
# [2] = tested on: FM3A; assay: The compound was tested for growth inhibitory activity against FM3A/0 tumor cell lines; assay type: functional, cell-based; conditions: Mus musculus
# [3] = tested on: MIA PaCa-2; assay: The compound was tested for growth inhibitory activity against MiaPaCa2 tumor cell lines; assay type: functional, cell-based; conditions: Homo sapiens
# Summary of the method: (§1)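 Monolayer cells in DMEM with 10% FBS, 2 mM glutamine, penicillin/streptomycin, 37 °C, 5% CO2, plated at 1.5 × 10^4/mL (HeLa, Hep2, MCF7, MiaPaCa2) or 2 × 10^4/mL (Hef522). MTT read-out, percent growth versus untreated controls. Mean of three parallel samples in three experiments; IC50 reported.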
# [4] = tested on: L1210; assay: The compound was tested for growth inhibitory activity against L1210/0 tumor cell lines; assay type: functional, cell-based; conditions: Mus musculus
# [5] = tested on: HEL; assay: Minimum cytotoxic concentration that causes a microscopically detectable alteration of cell morphology in human embryonic lung cells; assay type: functional, cell-based
# Summary of the method: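 Human embryonic lung cells checked under the microscope. Minimum concentration producing a detectable change in cell morphology.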
# [6] = tested on: HeLa; assay: The compound was tested for growth inhibitory activity against HeLa tumor cell lines; assay type: functional, cell-based; conditions: Homo sapiens; summary of the method: as §1
# [7] = tested on: Hef522 normal fibroblasts (human); assay: The compound was tested for growth inhibitory activity against normal fibroblast (Hef522)
# [8] = tested on: HEL; assay: The compound was tested for antiviral activity by measuring the concentration required to reduce plaque formation against Varicella zoster TK+YS strain; assay type: functional, cell-based; conditions: Homo sapiens
# Summary of the method: (§2)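 Plaque reduction in human embryonic lung cells with 20 PFU virus input. EC50 is the concentration that cuts plaque formation by 50%.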
# [9] = tested on: HEL; assay: The compound was tested for cytotoxic concentration required to reduce human embryonic lung cell growth by 50%; assay type: functional, cell-based
# Summary of the method: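 Human embryonic lung cell growth measured. Value is the concentration reducing cell growth by 50%.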
# [10] = tested on: HEL; assay: The compound was tested for antiviral activity by measuring the concentration required to reduce plaque formation against Varicella zoster TK-(deficient) 07/1 strain; assay type: functional, cell-based; conditions: Homo sapiens; summary of the method: as §2
# [11] = tested on: CCRF-CEM; assay: The compound was tested for growth inhibitory activity against CEM/0 tumor cell lines; assay type: functional, cell-based; conditions: Homo sapiens
# [12] = tested on: HEL; assay: The compound was tested for antiviral activity by measuring the concentration required to reduce plaque formation against cytomegalo virus Davis strain; assay type: functional, cell-based; conditions: Homo sapiens; summary of the method: as §2
# [13] = tested on: HEL; assay: The compound was tested for antiviral activity by measuring the concentration required to reduce plaque formation against Varicella zoster TK-(deficient) YS/R strain; assay type: functional, cell-based; conditions: Homo sapiens; summary of the method: as §2
# [14] = tested on: HEp-2; assay: The compound was tested for growth inhibitory activity against Hep2 tumor cell lines; assay type: functional, cell-based; conditions: Homo sapiens; summary of the method: as §1
# [15] = tested on: MCF7; assay: The compound was tested for growth inhibitory activity against MCF-7 tumor cell lines; assay type: functional, cell-based; conditions: Homo sapiens; summary of the method: as §1
# [16] = tested on: HEL; assay: The compound was tested for antiviral activity by measuring the concentration required to reduce plaque formation against Varicella zoster TK+OKA strain; assay type: functional, cell-based; conditions: Homo sapiens; summary of the method: as §2
# [17] = tested on: HEL; assay: The compound was tested for antiviral activity by measuring the concentration required to reduce plaque formation against cytomegalo virus AD-169 strain; assay type: functional, cell-based; conditions: Homo sapiens; summary of the method: as §2
Structure (SMILES),IC50 [1],IC50 [3],IC50 [4],IC50 [6],IC50 [8],IC50 [10],IC50 [11],IC50 [12],IC50 [13],IC50 [15],IC50 [16],IC50 [17],IC50 [2],MCC [5],IC50 [7],IC50 [9],IC50 [14]
O=C1O/C(=C\Cn2cc(I)c(=O)[nH]c2=O)C(OCc2ccccc2)=C1OCc1ccccc1,3.9 µM,80 µM,7.5 µM,30 µM,1.4 µM,> 2 µM,3.3 µM,> 2 µM,1 µM,70 µM,1.3 µM,> 2 µM,22.6 µM,5 µM,40 µM,3 µM,10 µM
O=C1O/C(=C\Cn2ccc(=O)[nH]c2=O)C(OCc2ccccc2)=C1OCc1ccccc1,4.8 µM,30 µM,12.9 µM,50 µM,3.4 µM,3.4 µM,13 µM,3.5 µM,1.8 µM,20 µM,3 µM,3.5 µM,17.7 µM,20 µM,50 µM,5 µM,40 µM
O=C1O/C(=C\Cn2cc(C(F)(F)F)c(=O)[nH]c2=O)C(OCc2ccccc2)=C1OCc1ccccc1,0.9 µM,30 µM,2 µM,20 µM,0.5 µM,0.5 µM,1.6 µM,0.4 µM,0.3 µM,40 µM,0.3 µM,> 0.5 µM,3.6 µM,2 µM,60 µM,1 µM,40 µM
Nc1nc2c(ncn2COCCO)c(=O)[nH]1 [ACYCLOVIR],,,,,0.78 µM,17 µM,,,12 µM,,0.16 µM,,,> 50 µM,,> 100 µM,
O=c1[nH]c(=O)n([C@H]2C[C@H](O)[C@@H](CO)O2)cc1/C=C/Br [BRIVUDINE],,,,,0.005 µM,> 50 µM,,,> 50 µM,,0.001 µM,,,> 50 µM,,> 100 µM,
Nc1nc2c(ncn2COC(CO)CO)c(=O)[nH]1 [GANCICLOVIR],,,,,,,,5 µM,,,,1 µM,,> 50 µM,,> 50 µM,

# Second part, led by results:
IC50 [1],IC50 [3],IC50 [4],IC50 [6],IC50 [8],IC50 [10],IC50 [11],IC50 [12],IC50 [13],IC50 [15],IC50 [16],IC50 [17],Structure (SMILES),IC50 [2],MCC [5],IC50 [7],IC50 [9],IC50 [14]
3.9 µM,> 100 µM,110 µM,70 µM,1.5 µM,2.8 µM,5.8 µM,> 0.5 µM,0.6 µM,> 100 µM,1.2 µM,> 0.5 µM,O=C1O/C(=C\Cn2cnc3c(-n4cccc4)ncnc32)C(OCc2ccccc2)=C1OCc1ccccc1,> 200 µM,20 µM,> 100 µM,4 µM,> 100 µM
10.9 µM,40 µM,5.1 µM,40 µM,3.8 µM,3.5 µM,15.1 µM,3.5 µM,2.7 µM,60 µM,2.6 µM,3.5 µM,O=C1O/C(=C\Cn2cc(F)c(=O)[nH]c2=O)C(OCc2ccccc2)=C1OCc1ccccc1,3.4 µM,20 µM,40 µM,9 µM,20 µM
3.9 µM,80 µM,7.5 µM,30 µM,> 2 µM,> 2 µM,3.5 µM,> 2 µM,1 µM,40 µM,1.3 µM,> 2 µM,O=C1O/C(=C\Cn2cc(Br)c(=O)[nH]c2=O)C(OCc2ccccc2)=C1OCc1ccccc1,17.1 µM,5 µM,30 µM,3 µM,90 µM
6.8 µM,40 µM,4.1 µM,30 µM,> 5 µM,> 5 µM,4.4 µM,> 5 µM,3.8 µM,> 100 µM,5 µM,> 5 µM,O=C1O/C(=C/Cn2cnc3ncnc(Cl)c32)C(OCc2ccccc2)=C1OCc1ccccc1,11.4 µM,20 µM,20 µM,20 µM,60 µM
6.1 µM,40 µM,12.2 µM,40 µM,> 2 µM,> 2 µM,6 µM,> 2 µM,1 µM,60 µM,1.3 µM,> 2 µM,O=C1O/C(=C\Cn2cc(Cl)c(=O)[nH]c2=O)C(OCc2ccccc2)=C1OCc1ccccc1,16.9 µM,5 µM,30 µM,3 µM,20 µM
14.8 µM,60 µM,11.6 µM,30 µM,> 5 µM,> 5 µM,15.9 µM,> 5 µM,> 5 µM,40 µM,> 5 µM,> 5 µM,O=C1O/C(=C\Cn2cnc3c(Cl)ncnc32)C(OCc2ccccc2)=C1OCc1ccccc1,16.4 µM,20 µM,50 µM,8 µM,60 µM
